In paper PMC10694828 (RSC Advances, 2023):

Experiments:
MAO-B [1] = molecular target: T1, MAO-B (Homo sapiens, UniProt P27338); assay: MAO-B inhibition, continuous assay with benzylamine; type: biochemical; settings: for SI (selectivity index for MAO-B compared to MAO-A): (IC50 of MAO-A)/(IC50 of MAO-B); for remaining activity at 10 µM: read-out: Residual activity at 10 μM (%) MAO-B
T1 sequence (P27338 1-520): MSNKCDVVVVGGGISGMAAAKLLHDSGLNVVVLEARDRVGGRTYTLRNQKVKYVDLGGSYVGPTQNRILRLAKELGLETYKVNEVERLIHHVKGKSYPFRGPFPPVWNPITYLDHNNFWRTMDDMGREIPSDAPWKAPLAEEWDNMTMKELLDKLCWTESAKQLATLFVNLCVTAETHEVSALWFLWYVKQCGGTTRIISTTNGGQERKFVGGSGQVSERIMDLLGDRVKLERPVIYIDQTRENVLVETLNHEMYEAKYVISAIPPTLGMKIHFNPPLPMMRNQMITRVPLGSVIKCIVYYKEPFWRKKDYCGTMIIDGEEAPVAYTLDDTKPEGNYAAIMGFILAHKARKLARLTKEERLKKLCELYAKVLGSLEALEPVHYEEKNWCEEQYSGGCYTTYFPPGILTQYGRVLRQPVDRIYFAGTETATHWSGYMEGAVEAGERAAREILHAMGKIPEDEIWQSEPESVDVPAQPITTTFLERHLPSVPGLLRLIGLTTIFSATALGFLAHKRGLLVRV

MAO-B [2] = molecular target: T1, MAO-B; assay: Enzyme kinetics of MAO-B inhibition; type: biochemical; settings: for Inhibition type for MAO-B: Lineweaver–Burk plots
How it was run: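 Recombinant human MAO-B. Activity was followed continuously by absorbance at 250 nm with benzylamine as substrate at five concentrations (0.0375–0.60 […]). Three inhibitor concentrations were tested against each substrate level. The inhibition pattern and Ki came from Lineweaver–Burk plots and from secondary plots of slope versus inhibitor concentration.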

PAMPA for BBB permeation = type: in vitro ADME; settings: for Papp: PAMPA; for Experimental Pe / Prediction (CNS permeation): PAMPA-BBB
How it was run: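 Passive BBB permeation by PAMPA on a filter membrane with 0.45 micron pores, 125 microns thick. Drug concentrations in donor, receiver and reference wells were measured by UV spectroscopy. Pe (10−6 cm s−1) was calculated as […]. Pe > 4.00 was classed CNS+ (high permeation).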

recombinant human MAO-A = molecular target: T2, recombinant human MAO-A (Homo sapiens, UniProt P21397); assay: MAO-A inhibition, continuous assay with kynuramine; type: biochemical; settings: for remaining activity at 10 µM: read-out: Residual activity at 10 μM (%) MAO-A
T2 sequence (P21397 1-527): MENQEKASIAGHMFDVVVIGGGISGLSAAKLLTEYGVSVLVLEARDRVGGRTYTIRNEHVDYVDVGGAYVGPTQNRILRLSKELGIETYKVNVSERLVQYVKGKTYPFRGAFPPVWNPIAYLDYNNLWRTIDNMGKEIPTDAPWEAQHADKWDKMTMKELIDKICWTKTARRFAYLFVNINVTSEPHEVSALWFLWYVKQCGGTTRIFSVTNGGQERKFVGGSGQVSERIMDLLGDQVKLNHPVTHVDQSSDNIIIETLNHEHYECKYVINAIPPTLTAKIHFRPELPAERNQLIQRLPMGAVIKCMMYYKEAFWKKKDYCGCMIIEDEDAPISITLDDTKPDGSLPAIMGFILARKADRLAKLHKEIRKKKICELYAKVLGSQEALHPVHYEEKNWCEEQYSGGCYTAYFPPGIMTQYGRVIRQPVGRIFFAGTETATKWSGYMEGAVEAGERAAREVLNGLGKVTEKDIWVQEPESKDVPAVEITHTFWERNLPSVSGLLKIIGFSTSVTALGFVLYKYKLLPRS

MAO-B [3] = molecular target: T1, MAO-B; assay: Reversibility of MAO-B inhibition by dialysis; type: biochemical; settings: for Reversibility of MAO-B inhibition: dialysis; for Relative MAO-B activity, undialyzed (AU) / Relative MAO-B activity, dialyzed (AD): ~2.0 times IC50, 30 min preincubation; for Relative MAO-B activity, dialyzed (AD): dialyzed 6 h with two buffer changes

Row | SMILES | IC50 (MAO-B [1]) | SI (selectivity index for MAO-B compared to MAO-A) (MAO-B [1]) | remaining activity at 10 µM (MAO-B [1]) | Ki (MAO-B [2]) | Inhibition type for MAO-B (MAO-B [2]) | Papp (PAMPA for BBB permeation) | Experimental Pe (PAMPA for BBB permeation) | IC50 (recombinant human MAO-A) | remaining activity at 10 µM (recombinant human MAO-A) | Reversibility of MAO-B inhibition (MAO-B [3]) | Relative MAO-B activity, undialyzed (AU) (MAO-B [3]) | Relative MAO-B activity, dialyzed (AD) (MAO-B [3]) | Prediction (CNS permeation) (PAMPA for BBB permeation)
1 | O=C1Nc2ccc(F)cc2C1=NN=Cc1ccc(OCc2ccccc2)cc1 [ISB3] | 13.9 ± 0.204 µM | >2.87 | 59.6 ± 1.11% | – | – | – | – | > 40 µM | 74.5 ± 0.95% | – | – | – | –
2 | O=C1Nc2ccccc2C1=NN=Cc1cccc(OCc2ccccc2)c1 [ISBB1] | 0.54 ± 0.029 µM | 2.91 | 1.99 ± 0.86% | – | – | – | – | 1.57 ± 0.048 µM | 4.84 ± 1.61% | – | – | – | –
3 | O=C1Nc2ccc(Br)cc2C1=NN=Cc1ccc(OCc2cccc(F)c2)cc1 [ISFB2] | 16 ± 0.308 µM | >2.49 | 57.6 ± 1.1% | – | – | – | – | > 40 µM | 88.5 ± 1.38% | – | – | – | –

Further molecules by falling IC50 (MAO-B [1]), results first:

Row | IC50 (MAO-B [1]) | SI (selectivity index for MAO-B compared to MAO-A) (MAO-B [1]) | remaining activity at 10 µM (MAO-B [1]) | Ki (MAO-B [2]) | Inhibition type for MAO-B (MAO-B [2]) | Papp (PAMPA for BBB permeation) | Experimental Pe (PAMPA for BBB permeation) | IC50 (recombinant human MAO-A) | remaining activity at 10 µM (recombinant human MAO-A) | Reversibility of MAO-B inhibition (MAO-B [3]) | Relative MAO-B activity, undialyzed (AU) (MAO-B [3]) | Relative MAO-B activity, dialyzed (AD) (MAO-B [3]) | SMILES | Prediction (CNS permeation) (PAMPA for BBB permeation)
4 | 0.135 ± 0.002 µM | – | -3.03 ± 0.24% | 0.069 ± 0.025 µM | competitive | 40.9 ± 2.4 nm/s | higher than 4.0 ×10^−6 cm s^−1 | 0.678 ± 0.006 µM | 4.17 ± 0.32% | reversible | 31.42% | 79.32% | O=C1Nc2ccccc2/C1=N/N=Cc1ccc(OCc2cccc(F)c2)cc1 [ISFB1, (3Z)-3-((4-((3-fluorobenzyl)oxy)benzylidene)hydrazineylidene)indolin-2-one] | CNS+ (Pe (10^−6 cm s^−1) > 4.00: CNS+ (high permeation))
5 | 0.124 ± 0.007 µM | 55.03 | -8.77 ± 0.14% | 0.055 ± 0.01 µM | competitive | 49.3 ± 1.3 nm/s | higher than 4.0 ×10^−6 cm s^−1 | 6.824 ± 0.049 µM | 38.78 ± 0.25% | reversible | 31.61% | 83.77% | O=C1Nc2ccccc2/C1=N/N=Cc1ccc(OCc2ccccc2)cc1 [ISB1, (3Z)-3-((4-(benzyloxy)benzylidene)hydrazineylidene)indolin-2-one] | CNS+ (Pe (10^−6 cm s^−1) > 4.00: CNS+ (high permeation))
